Source: PubChem BioAssay (Broad Institute)
Rows were chosen to be rich in hits. Some 0.44% of all compounds tested hit in one or more screens of this group.
FN deposit inh – inhibitors of fibronectin matrix deposition, primary screen, AH1F cells, Alexa488-fibronectin fluorescence, plate reader; AH1F fibroblasts, overnight; inhibition, % at 12.6 µM; 350,000 compounds, 0.086% hits; AID 743247, 2014;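 active means mean inhibition across replicates of 30% or more, regardless of how many single replicates reach that level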;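 further: positive control wells lacked labelled fibronectin entirely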
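Assay system: AH1F fibroblasts assembling fluorescent fibronectin matrix; Amount: 10000 AH1F cells per well; Buffer or medium: DMEM, 2% serum; Probe or stimulus: Alexa488-fibronectin, 24 nM final in well; Doses: single compound dose, delivered by pin transfer; Incubation: 1 h adhesion, overnight exposure; Measured by: fluorescence 485/525 nm; Read-out: fibronectin deposition inhibition.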
RAD54 branch – inhibitors of human RAD54 branch migration, primary screen, biochemical, fluorescence, single point; DNA repair and recombination protein RAD54-like (Homo sapiens), Q92698; RAD54 Holliday junction branch migration, FAM/BHQ fluorescence; inhibition, % at 10.4 µM; 360,000 compounds, 0.14% hits; AID 602329, 2012;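 active means mean normalized replicate activity at least 40 and at least half of replicates scoring 40 or more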;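 further: 0% = median of neutral control wells and 100% = median of positive control wells; inhibitors cause a drop in the FAM fluorescence signal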
PDI turbidity – inhibitors of human PDI, primary screen, biochemical, turbidity, single point, plate reader; PDI insulin aggregation turbidity, A650, 90 min; inhibition, % at 10 µM; 350,000 compounds, 0.052% hits; AID 588391, 2011;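 active means mean inhibition across replicates of 30% or more, whatever share of single replicates reach that level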
Target sequence (P07237 whole entry, looked up): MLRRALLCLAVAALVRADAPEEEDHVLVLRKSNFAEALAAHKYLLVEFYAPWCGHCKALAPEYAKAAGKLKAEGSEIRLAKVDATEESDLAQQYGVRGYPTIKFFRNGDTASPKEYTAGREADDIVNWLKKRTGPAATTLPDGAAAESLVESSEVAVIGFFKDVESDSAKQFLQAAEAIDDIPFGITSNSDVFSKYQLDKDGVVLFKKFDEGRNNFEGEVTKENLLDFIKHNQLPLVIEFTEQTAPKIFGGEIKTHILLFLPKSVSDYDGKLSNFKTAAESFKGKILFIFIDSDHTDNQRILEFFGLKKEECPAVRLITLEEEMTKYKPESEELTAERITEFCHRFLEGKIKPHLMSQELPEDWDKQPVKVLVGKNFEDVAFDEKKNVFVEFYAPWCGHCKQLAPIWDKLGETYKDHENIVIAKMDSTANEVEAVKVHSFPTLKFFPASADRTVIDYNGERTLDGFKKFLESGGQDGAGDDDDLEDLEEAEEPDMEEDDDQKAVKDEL
PglD inh – C. jejuni PglD acetyltransferase inhibitors, primary screen, biochemical, DTNB colorimetric, single point; UDP-N-acetylbacillosamine N-acetyltransferase PglD (Campylobacter jejuni); purified PglD enzyme, DTNB colorimetric CoA detection; inhibition, % at 12.5 µM; 360,000 compounds, 0.098% hits; in the data active means inhibition above about 16%, passing the limit was not always enough
ERp5 block – inhibitors of ERp5-driven insulin aggregation, primary screen, biochemical, turbidity, absorbance 650 nm, single point; inhibition, % at 9.99 µM; Protein disulfide-isomerase A6 (Homo sapiens), Q15084; 90 min; AID 651711, 2012; 350,000 compounds, 0.05% hits;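 active means mean replicate inhibition above about 25%, with every replicate also reaching it, limit read from the data, passing the limit was not always enough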
S100A4 inh HTS – inhibitors of S100A4-myosin IIA peptide binding, primary screen, biochemical, fluorescence polarization, TAMRA-MyoIIA peptide. AID 652163, 2013. inhibition, % at 10.7 µM. Protein S100-A4 (Homo sapiens), P26447. 360,000 compounds, 0.14% hits;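 active means mean inhibition of at least 70% across replicates, with every replicate also reaching that level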
Target sequence (P26447 whole entry, looked up): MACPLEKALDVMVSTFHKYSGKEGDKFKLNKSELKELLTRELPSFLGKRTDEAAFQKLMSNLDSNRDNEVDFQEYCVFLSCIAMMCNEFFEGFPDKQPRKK
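Material: human S100A4 monomer with TAMRA-labelled myosin IIA peptide; buffer or medium: HEPES pH 7.2 with CaCl2, KCl, NaCl, DTT, Triton; compound dosing: one concentration per compound; schedule: 5 min incubation before reading; benchmarks: neutral control DMSO, positive control TFP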
* hit, by the source's call; / = no result shown; + = active, no number.

SMILES	FN deposit inh	RAD54 branch	PDI turbidity	PglD inh	ERp5 block	S100A4 inh HTS
CCOC(=O)C1=C(c2ccccc2)NC(=O)NC1c1ccc(O)c(Cl)c1 (stereo unspecified)	48.2*	7.4	7.3	2.8	2.8	-22.5
Cc1ccc(-n2sc3ccccc3c2=O)cc1S(=O)(=O)N1CCCCC1	27.3	-5.1	0.0	22.1*	2.2	-0.3
O=S(=O)(NC1CCN(Cc2ccc(OCCO)cc2)CC1)c1cc(C(F)(F)F)ccc1Cl	/	-51.5	/	0.3	0.9	11.4
CN1C=C/C(=C\c2cc[n+](C)c3ccccc23)c2ccccc21	0.1	81.6*	-3.0	-16.9	0.3	-0.1
C[C@H](CO)N1C[C@H](C)[C@H](CN(C)Cc2ccncc2)Oc2ncc(C#CC3CCCC3)cc2C1=O	-27.4	-15.4	/	0.0	-6.4	-9.5
O=C(C[C@H]1C=C[C@H](NC(=O)c2ccccc2)[C@H](CO)O1)NCc1ccc(Oc2ccccc2)cc1	3.0	/	/	/	/	5.2
CCCC(=O)Nc1ccc2c(c1)C(=O)N(C)C[C@H](OC)[C@@H](C)CN(C(=O)CC)[C@@H](C)CO2	-1.8	/	/	/	/	/
CCCCN(CC)Cc1ccc(CNC(=O)Nc2ccc(OCC)cc2)o1	/	2.3	3.2	-1.5	1.5	-6.0
O=C(C[C@@H]1CC[C@@H](NC(=O)CC2CC2)[C@H](CO)O1)NCc1ccc(Cl)cc1	/	1.5	/	0.5	-1.8	134.7*
O=C1c2cccnc2-c2ncccc21	/	3.8	27.6	-2.2	/	/
O=C(N[C@H]1CC[C@@H](CC(=O)N2CCOCC2)O[C@@H]1CO)c1ccccn1	/	-2.8	/	-1.1	3.5	-0.3
CC(C)[C@@H]1COCn2nncc2CC[C@H](Cc2ccc(-c3ccccc3)cc2)C(=O)N1	-6.2	/	/	/	/	/
O=C(Cc1ccncc1)NCC[C@@H]1CC[C@@H](NC(=O)C2CCOCC2)[C@@H](CO)O1	10.1	-6.0	/	0.2	-1.1	102.1*
O=C(C[C@@H]1C[C@H]2c3cc(NC(=O)C4CCC4)ccc3O[C@H]2[C@@H](CO)O1)NCC(F)(F)F	6.7	4.3	/	2.2	77.2*	5.3
O=C(CSc1ncnc2c1nnn2Cc1ccc(F)cc1)NCC1CCCO1 (stereo unspecified)	3.9	2.7	9.4	/	-15.0	73.7*
CS(=O)(=O)N1CC2(C1)[C@H](c1ccccc1)[C@@H](CO)N2CC1CC1	/	/	/	/	3.9	-6.4
COc1cccc(-c2cn(CC[C@@H]3CC[C@@H](NS(=O)(=O)Cc4ccccc4)[C@H](CO)O3)nn2)c1	-2.0	3.1	/	-7.5	-8.2	-4.3
CN(C)C(=O)C[C@@H]1C=C[C@@H](NC(=O)Nc2cccc(F)c2)[C@H](CO)O1	-2.7	-10.7	/	2.0	-1.8	4.7
C[C@@H]1CN([C@H](C)CO)S(=O)(=O)c2ccc(-c3ccccc3)cc2O[C@H]1CN(C)C(=O)c1ccccc1F	-13.0	/	/	/	/	/
CCOC(=O)c1c(N)n(C2CC(C)(C)NC(C)(C)C2)c2nc3ccccc3nc12	/	82.6*	0.4	2.3	/	/
Cc1ccc(S(=O)(=O)c2ccc([N+](=O)[O-])o2)cc1	48.6*	/	-1.9	/	20.5	-4.6
CCOc1c(Cl)cc(CNC(C)(C)CC(C)(C)C)cc1OC	6.3	/	35.4*	/	/	/
CCN(CC)CCCNc1nc2ccccc2c2[nH]c3ccc(OC)cc3c12	14.9	/	60.0*	/	6.6	4.1
CO[C@H]1CN(C)C(=O)c2cc(NC(=O)Nc3ccc(C(F)(F)F)cc3)ccc2OC[C@H](C)NC[C@H]1C	26.7	8.6	/	-2.8	0.4	136.0*
O=C(C[C@H]1C[C@@H]2c3cc(NC(=O)C4CCC4)ccc3O[C@@H]2[C@H](CO)O1)NCC(F)(F)F	-12.6	1.0	/	0.0	43.0*	-5.1
SMILES	FN deposit inh	RAD54 branch	PDI turbidity	PglD inh	ERp5 block	S100A4 inh HTS
COc1ccc(N2CCN(Cc3cc4c(cc3O)CCC4)CC2)cc1	9.6	-5.3	11.1	2.1	/	/
CN1CCN(C(=O)C[C@H]2CC[C@@H]3[C@H](COC[C@H](O)CN3Cc3ccc4c(c3)OCO4)O2)CC1	2.2	-2.4	/	1.2	9.0	-19.3
COC(=O)C[C@H]1CC[C@H]2[C@H](COc3ccc(NC(=O)c4ccc(F)cc4)cc3C(=O)N2C)O1	-11.5	-5.4	/	-1.4	-9.9	5.6
O=C(Nc1ccc(Cl)cc1)N[C@@H]1CC[C@H](CCn2cc(Cc3ccccc3)nn2)O[C@H]1CO	/	3.2	/	-0.9	-2.5	3.8
NC(=O)C1=C[C@H](c2coc3ccccc3c2=O)C[C@H](OCCCCO)O1	33.2*	5.0	-4.6	-1.3	-3.4	-3.7
CC[N+](CC)(CC)CCCCOc1ccc2c(c1)C(=O)c1cc(OCCCC[N+](CC)(CC)CC)ccc1-2	3.7	98.9*	-2.2	-9.0	/	2.2
CCN(CC)CCn1c2ccccc2c2cnc(N=CN(C)C)c(C#N)c21	/	96.6*	1.9	-0.7	/	/
O=C(C[C@@H]1C[C@@H]2c3cc(NC(=O)c4cccnc4)ccc3O[C@@H]2[C@H](CO)O1)NCc1ccncc1	7.3	-0.1	/	-3.2	2.8	4.6
CC(=O)c1ccc(OCCCC(=O)Nc2cccc(S(=O)(=O)N3CCOCC3)c2)cc1	-2.0	-1.6	8.8	-7.1	2.4	-3.6
CCCc1cn(CC[C@@H]2CC[C@H](NC(=O)C3CCCC3)[C@H](CO)O2)nn1	1.6	-19.5	/	0.8	-1.1	116.1*
CC(=O)N[C@H]1CC[C@H](CC(=O)NCc2ccc(Cl)cc2)O[C@H]1CO	/	-0.5	/	16.7*	3.3	0.6
O=c1c2ccccc2sn1-c1nccs1	37.9*	/	-4.5	/	3.1	-1.5
CCC1(CC)NC(=O)N(CC(=O)OC(C)C(=O)Nc2ccc(S(N)(=O)=O)cc2)C1=O (stereo unspecified)	2.9	-0.9	-5.4	-1.9	8.6	-5.2
CC(=O)N(C)C[C@@H]1Oc2c(N)cccc2C(=O)N(C)C[C@@H]1C	-12.5	/	/	/	/	/
